Results on 19 compounds are retold here after ChEMBL document CHEMBL1159342, “Nitric oxide inhibitory isopimarane-type diterpenes from Orthosiphon stamineus of Indonesia” (J Nat Prod, 2003).

This assay concerns J774.1. The experiment in a line: Inhibition of LPS-induced NO production in mouse J774.1 cells after 24 hrs. The format is functional, cell-based. To be noted: J774.1, 24 h. Put shortly:
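Cells harvested with trypsin, seeded at 1 × 10^5 cells/well, adhered 2 h at 37 °C under 5% CO2. Medium then replaced with fresh medium containing LPS (10 µg/mL) plus test compounds at indicated concentrations, 24 h. Nitrite in supernatant measured with Griess reagent (10 min, room temperature), absorbance 550 nm. Quantified against NaNO2 standard curve in medium, medium-only blank subtracted.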

Consider `C[C@@H]1C[C@H]2[C@@H]3CCC4=CC(=O)C=C[C@]4(C)[C@@]3(F)[C@@H](O)C[C@]2(C)[C@@]1(O)C(=O)CO` [DEXAMETHASONE], for which the midpoint of inhibition, the IC50, lay at 170 µM.
Consider `C=C[C@@]1(C)C[C@@H](OC(=O)c2ccccc2)[C@H]2[C@](O)(C1=O)[C@H](OC(C)=O)C[C@H]1C(C)(C)[C@H](O)[C@H](OC(C)=O)[C@H](OC(=O)c3ccccc3)[C@@]12C` [ORTHOSIPHOL A], for which the IC50 (in general, the concentration that gives 50% inhibition) was determined as 11.5 µM.
Take `C=C[C@@]1(C)C[C@@H](OC(=O)c2ccccc2)[C@H]2[C@](O)(C1=O)[C@H](OC(C)=O)C[C@H]1C(C)(C)[C@H](OC(C)=O)[C@H](O)[C@H](OC(=O)c3ccccc3)[C@@]12C` [ORTHOSIPHOL B]: it took 20.5 µM to reach half-maximal inhibition (IC50).
On to `C=C[C@@]1(C)C[C@@H](OC(=O)c2ccccc2)[C@@H]2[C@@]3(C)C=C(OC(C)=O)C(=O)C(C)(C)[C@@H]3C[C@@H](OC(C)=O)[C@@]2(O)C1=O` [ORTHOSIPHOL D], for which the IC50 came out at 14.4 µM.
`C=C[C@@]1(C)C[C@@H](OC(=O)c2ccccc2)[C@H]2[C@](O)(C1=O)[C@H](O)C[C@H]1C(C)(C)[C@H](OC(C)=O)[C@H](OC(C)=O)[C@H](OC(=O)c3ccccc3)[C@@]12C` [ORTHOSIPHOL F]: the IC50 came out at 34.5 µM.
`C=C[C@@]1(C)C[C@@H](O)[C@H]2[C@](O)(C1=O)[C@H](O)C[C@H]1C(C)(C)[C@H](OC(C)=O)[C@H](OC(C)=O)[C@H](OC(=O)c3ccccc3)[C@@]12C` [ORTHOSIPHOL G] gave an IC50 of 145 µM.
As for `C=C[C@@]1(C)CC(=O)[C@H]2[C@](O)(C1=O)[C@H](O)C[C@H]1C(C)(C)[C@H](OC(C)=O)[C@H](OC(C)=O)[C@H](OC(=O)c3ccccc3)[C@@]12C` [ORTHOSIPHOL I], the IC50 amounted to 102 µM.
Then `C=C[C@@]1(C)CC(=O)[C@H]2[C@](O)(C1=O)[C@H](OC(C)=O)C[C@H]1C(C)(C)[C@H](OC(C)=O)[C@H](OC(C)=O)[C@H](OC(=O)c3ccccc3)[C@@]12C` [ORTHOSIPHOL J], with 66.3 µM.
The compound `C=C[C@@]1(C)C[C@@H](O)[C@H]2[C@](O)(C1=O)[C@H](OC(C)=O)C[C@H]1C(C)(C)[C@H](OC(=O)c3ccccc3)[C@H](OC(C)=O)[C@H](OC(=O)c3ccccc3)[C@@]12C` [ORTHOSIPHOL O] returned an IC50 of 27.7 µM.
For `C=C[C@]1(C)C(=O)[C@]2(O)[C@H](OC(C)=O)C[C@H]3C(C)(C)[C@H](OC(C)=O)[C@H](O)[C@H](OC(=O)c4ccccc4)[C@]3(C)[C@H]2[C@H](OC(=O)c2ccccc2)[C@H]1O` [ORTHOSIPHOL R] the value was 35.7 µM.
For `C=C[C@@]1(C)C[C@@H](OC(=O)c2ccccc2)[C@H]2[C@](O)(C1=O)[C@H](O)C[C@H]1C(C)(C)[C@H](O)[C@H](OC(C)=O)[C@H](OC(=O)c3ccccc3)[C@@]12C` [ORTHOSIPHOL T] the value was 35.9 µM.
Then `C=C[C@@]1(C)C[C@@H](O)[C@H]2[C@](O)(C1=O)[C@H](OC(C)=O)C[C@H]1C(C)(C)[C@H](OC(C)=O)[C@H](OC(C)=O)[C@H](OC(=O)c3ccccc3)[C@@]12C` [ORTHOSIPHOL U], with 59.7 µM.
As to `C=C[C@@]1(C)C[C@@H](O)[C@H]2[C@](O)(C1=O)[C@H](OC(C)=O)C[C@H]1C(C)(C)[C@H](OC(C)=O)[C@H](O)[C@H](OC(=O)c3ccccc3)[C@@]12C` [ORTHOSIPHOL V], the IC50 is 54.5 µM.
Then `C=C[C@@]1(C)C[C@@H](O)[C@H]2[C@](O)(C1=O)[C@H](OC(C)=O)C[C@H]1C(C)(C)[C@H](O)[C@H](OC(C)=O)[C@H](OC(=O)c3ccccc3)[C@@]12C` [ORTHOSIPHOL W], with 57.6 µM; and `C=C[C@@]1(C)C[C@@H](O)[C@H]2[C@](O)(C1=O)[C@H](O)C[C@H]1C(C)(C)[C@H](OC(=O)c3ccccc3)[C@H](OC(C)=O)[C@H](OC(=O)c3ccccc3)[C@@]12C` [ORTHOSIPHOL X], with 6.4 µM.
For `C=C[C@@]1(C)C[C@@H](O)[C@@H]2[C@@]3(C)C=C(OC(C)=O)C(=O)C(C)(C)[C@@H]3C[C@@H](OC(C)=O)[C@@]2(O)C1=O` [ORTHOSIPHOL Y] the value was 37.9 µM; for `C=C[C@@]1(C)CC(=O)[C@H]2[C@](O)(C1=O)[C@H](OC(C)=O)C[C@H]1C(C)(C)[C@H](OC(=O)c3ccccc3)[C@H](OC(C)=O)[C@H](OC(=O)c3ccccc3)[C@@]12C` [ORTHOSIPHONONE A], 32.1 µM.
Take `C=C[C@@]1(C)C[C@@H](OC(=O)c2ccccc2)[C@@H]2[C@@](C)(CC(=O)O)[C@H](C(C)(C)C(=O)OC)C[C@@H](OC(C)=O)[C@@]2(O)C1=O` [SECOORTHOSIPHOL B]: 127 µM corresponded to half-maximal inhibition (IC50).
Then `CNC(=N)NCCC[C@H](N)C(=O)O` [TILARGININE], with 26 µM.
